Reference: article PMC5749269 (ACS biomaterials science & engineering, 2017)
Where no end group is shown, it is not given here.

Experiments:
[1] = test system: WEHI 274.1 murine monocytes; assay: In vitro cell viability; details: MTS assay, varying concentrations, 24 and 72 h, n = 6
[2] = test system: CCR2 gene expression in 22Rv1 prostate cancer cells; assay: CCR2 expression by qRT-PCR; assay type: cell-based; details: 22Rv1 cells, 5 μM (noncytotoxic), vs PBS, n = 3
In short: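 22Rv1 cells kept in RPMI-1640 with 10% FBS and 1% penicillin-streptomycin at 37 °C, 5% CO2, treated with test compound at 5 μM or PBS. cDNA made with an RT2 first-strand kit and amplified with RT2 SYBR Green qPCR master mix. Relative expression vs Actb or GAPDH housekeeping gene by the 2ΔΔCq method. n = 3, mean ± SEM.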

[3] = test system: 22Rv1 prostate cancer cells; assay type: cell-based; details: 72 h
[4] = test system: PC3 prostate cancer cells; assay: In vitro cytotoxicity; assay type: cell-based; details: 72 h
[5] = test system: WEHI 274.1 murine monocytes; assay: Chemotaxis assay; assay type: cell-based; details: 1000 μM, 4 h, transwell 8 μm pores, Pico Green, n = 5, mean ± SEM
Zeta potential analysis = assay type: physicochemical; details: 100 μM in water, n = 3
In short: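 Micelles made by methanol thin-film evaporation, overnight vacuum drying and 30 min hydration at 80 °C, then cooled to room temperature. Zeta potential measured on 100 μM micelles dissolved in water, n = 3.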

CYNSLVFRIRNSTQRKYRASISTK-OH [scrambled peptide]
cell viability of monocytes [1]: no decrease in cell viability | downregulation of CCR2 gene expression [2]: unappreciable CCR2 changes | IC50 [3]: 76.1 ± 15.8 µM | IC50 [4]: > 100 µM | migrated monocytes (DNA quantification) [5]: 13.9 ± 2.8 ng DNA/mL | zeta potential (Zeta potential analysis): 7.2 ± 3.4 mV
